Assay results as given in ChEMBL document CHEMBL1122044, “Antiinflammatory agents. 2. Syntheses and antiinflammatory activity of substituted 2-aminophenylacetic acid derivatives” (J Med Chem, 1982).

Key:
Cyclooxygenase [1] = molecular target: T1, Cyclooxygenase (Bos taurus, UniProt O62664+O62698); experiment: Evaluated for the inhibition of Prostaglandin synthetase obtained from bovine seminal vesicles at the dose of 20 mg/kg (p.o.); set-up: dose 20 mg/kg, route oral
T1 sequence (O62664 whole entry): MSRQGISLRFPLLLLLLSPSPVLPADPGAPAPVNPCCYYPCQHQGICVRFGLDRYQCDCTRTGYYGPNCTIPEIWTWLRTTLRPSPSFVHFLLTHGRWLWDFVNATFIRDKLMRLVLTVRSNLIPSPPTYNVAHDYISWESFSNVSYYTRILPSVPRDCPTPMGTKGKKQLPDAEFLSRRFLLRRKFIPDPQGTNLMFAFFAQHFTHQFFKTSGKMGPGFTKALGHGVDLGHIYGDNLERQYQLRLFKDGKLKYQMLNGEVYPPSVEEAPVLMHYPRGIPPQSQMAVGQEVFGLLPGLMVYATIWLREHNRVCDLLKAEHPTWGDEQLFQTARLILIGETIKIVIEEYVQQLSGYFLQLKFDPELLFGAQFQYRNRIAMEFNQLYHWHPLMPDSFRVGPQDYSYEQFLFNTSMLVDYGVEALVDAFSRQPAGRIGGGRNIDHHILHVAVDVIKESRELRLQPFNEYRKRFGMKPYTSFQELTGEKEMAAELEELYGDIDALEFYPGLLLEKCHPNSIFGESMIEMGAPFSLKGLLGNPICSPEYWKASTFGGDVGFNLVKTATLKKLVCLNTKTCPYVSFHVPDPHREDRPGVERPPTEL
T1 sequence (O62698 whole entry): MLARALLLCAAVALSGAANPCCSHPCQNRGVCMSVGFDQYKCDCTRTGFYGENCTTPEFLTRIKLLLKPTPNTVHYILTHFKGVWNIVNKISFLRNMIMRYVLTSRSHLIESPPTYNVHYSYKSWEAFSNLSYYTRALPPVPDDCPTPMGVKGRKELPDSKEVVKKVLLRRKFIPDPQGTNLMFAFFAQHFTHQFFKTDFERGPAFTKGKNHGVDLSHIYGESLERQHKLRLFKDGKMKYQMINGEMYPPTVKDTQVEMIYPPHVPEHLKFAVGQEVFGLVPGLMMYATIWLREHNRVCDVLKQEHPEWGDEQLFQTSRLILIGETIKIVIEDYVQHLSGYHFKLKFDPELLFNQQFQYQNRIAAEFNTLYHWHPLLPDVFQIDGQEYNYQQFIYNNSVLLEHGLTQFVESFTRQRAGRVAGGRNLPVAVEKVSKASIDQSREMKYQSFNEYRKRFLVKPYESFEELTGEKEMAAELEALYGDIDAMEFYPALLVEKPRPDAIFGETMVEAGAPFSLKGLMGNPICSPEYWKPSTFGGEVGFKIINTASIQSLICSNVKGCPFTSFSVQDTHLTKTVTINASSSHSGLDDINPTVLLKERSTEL
Method in brief: (§1)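 Cyclooxygenase-containing enzyme was a lyophilized 600g supernatant of bovine seminal vesicle homogenate in 0.05 M phosphate, pH 7.8. The assay used 0.1 M phosphate pH 7.8 with epinephrine and enzyme, and drug stocks of 3×10^-1 to 3×10^-6 M. After 3 min at 30 °C, arachidonic acid was added. Activity was taken as substrate minus basal O2-uptake rate, run in triplicate, and IC50 came from regression on log concentration.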

Rattus norvegicus [2] = experiment: Persent change of the antiinflammatory activity in the 5-h Evans Blue-Carrageenan induced pleural effusion assay at the dose of 20 mg/kg (p.o.); format: functional; settings: route oral
Method in brief: (§2)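 Six fasted male rats per group received compound orally by gavage (10 mL/kg) in vehicle containing 0.5% Tween 80. Pleural effusion was induced by intrapleural injection of 5 mL 0.075% Evans blue–0.5% carrageenan type 7 and measured after 5 h. Results are given as percent change in pleural fluid volume versus a concurrent control group, with indomethacin 4.0 mg/kg as standard.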

Rattus norvegicus [3] = experiment: Persent change of the antiinflammatory activity in the 5-h Evans Blue-Carrageenan induced pleural effusion assay at the dose of 4.0 mg/kg (p.o.); format: functional; settings: route oral; method in brief: as §2
Rattus norvegicus [4] = experiment: Evaluated for the antiinflammatory activity in the 5-h Evans Blue-Carrageenan induced pleural effusion assay at the dose of 20 mg/kg (p.o.); format: functional; settings: route oral; method in brief: as §2
Rattus norvegicus [5] = experiment: Evaluated for the antiinflammatory activity in the 5-h Evans Blue-Carrageenan induced pleural effusion assay at the dose of 4.0 mg/kg (p.o.); format: functional; settings: route oral; method in brief: as §2
Cyclooxygenase [6] = molecular target: T1, Cyclooxygenase; experiment: Evaluated for the inhibition of Prostaglandin synthetase obtained from bovine seminal vesicles at the dose of 4 mg/kg p.o.; set-up: dose 4 mg/kg, route oral; method in brief: as §1
Rattus norvegicus [7] = experiment: Percent change of the antiinflammatory activity in the 5-h Evans Blue-Carrageenan induced pleural effusion assay at the dose of 4.0 mg/kg (p.o.); format: functional; settings: route oral; method in brief: as §2
Rattus norvegicus [8] = experiment: Percent change of the antiinflammatory activity in the 5-h Evans Blue-Carrageenan induced pleural effusion assay at the dose of 20 mg/kg (p.o.); format: functional; settings: route oral; method in brief: as §2
Rattus norvegicus [9] = experiment: Persent change of the antiinflammatory activity in the 5-h Evans Blue-Carrageenan induced pleural effusion assay at the dose of 0.16 mg/kg (p.o.); format: functional; settings: route oral; method in brief: as §2
Rattus norvegicus [10] = experiment: Persent change of the antiinflammatory activity in the 5-h Evans Blue-Carrageenan induced pleural effusion assay at the dose of 0.8 mg/kg (p.o.); format: functional; settings: route oral; method in brief: as §2
Rattus norvegicus [11] = experiment: Evaluated for the antiinflammatory activity in the 5-h Evans Blue-Carrageenan induced pleural effusion assay at the dose of 0.16 mg/kg (p.o.); format: functional; settings: route oral; method in brief: as §2
Rattus norvegicus [12] = experiment: Evaluated for the antiinflammatory activity in the 5-h Evans Blue-Carrageenan induced pleural effusion assay at the dose of 0.8 mg/kg (p.o.); format: functional; settings: route oral; method in brief: as §2
Cyclooxygenase [13] = molecular target: T1, Cyclooxygenase; experiment: Evaluated for the inhibition of Prostaglandin synthetase obtained from bovine seminal vesicles at the dose of 100 mg/kg (p.o.); set-up: dose 100 mg/kg, route oral; method in brief: as §1
Rattus norvegicus [14] = experiment: Percent activity in the 5-h Evans Blue-Carrageenan induced pleural effusion assay at the dose of 100 mg/kg (p.o.); format: functional; settings: route oral; method in brief: as §2
Rattus norvegicus [15] = experiment: Percent activity in the 5-h Evans Blue-Carrageenan induced pleural effusion assay at the dose of 20 mg/kg (p.o.); format: functional; settings: route oral; method in brief: as §2
Rattus norvegicus [16] = experiment: Evaluated for the antiinflammatory activity in the 5-h Evans Blue-Carrageenan induced pleural effusion assay at the dose of 100 mg/kg (p.o.); format: functional; settings: route oral; method in brief: as §2
Cyclooxygenase [17] = molecular target: T1, Cyclooxygenase; experiment: Evaluated for the inhibition of prostaglandin synthetase obtained from bovine seminal vesicles at the dose of 4.0 mg/kg (p.o.); set-up: dose 4 mg/kg, route oral
Rattus norvegicus [18] = experiment: Percent change of the antiinflammatory activity in the 5-h Evans Blue-Carrageenan induced pleural effusion assay at the dose of 0.8 mg/kg (p.o.); format: functional; settings: route oral; method in brief: as §2
Rattus norvegicus [19] = experiment: Percent activity in the 5-h Evans Blue-Carrageenan induced pleural effusion assay at the dose of 0.16 mg/kg (p.o.); format: functional; settings: route oral; method in brief: as §2
Rattus norvegicus [20] = experiment: Percent change of the antiinflammatory activity in the 5-h Evans Blue-Carrageenan induced pleural effusion assay at the dose of 100 mg/kg (p.o.); format: functional; settings: route oral; method in brief: as §2
Rattus norvegicus [21] = experiment: Percent activity in the 5-h Evans Blue-Carrageenan induced pleural effusion assay at the dose of 4.0 mg/kg (p.o.); format: functional; settings: route oral; method in brief: as §2

| IC50 (Cyclooxygenase [1]) [µM] | SMILES | Change (Rattus norvegicus [3]) [%] | Pleural fluid (Rattus norvegicus [4]) [mL] | Pleural fluid (Rattus norvegicus [5]) [mL] | Change (Rattus norvegicus [7]) [%] | Change (Rattus norvegicus [8]) [%] | also measured |
| --- | --- | --- | --- | --- | --- | --- | --- |
| > 1000 | O=C([O-])Cc1cccc(Oc2ccccc2)c1.[Na+] | -7 | 4.9 | 5.1 |  |  | Change (Rattus norvegicus [2]): -11% |
|  | O=C([O-])Cc1cccc(C(=O)c2ccccc2)c1.[Na+] | -7 |  | 5.9 |  |  | IC50 (Cyclooxygenase [6]): 40 µM |
| 420 | O=C([O-])Cc1ccc(-c2ccccc2)cc1.[Na+] |  | 3.9 | 4.7 | -21 | -35 |  |
| 12 | CC(C(=O)[O-])c1ccc(-c2ccccc2)cc1.[Na+] (centres undefined) |  | 2.9 | 3.4 | -42 | -52 |  |
|  | CC(C(=O)[O-])c1cccc(C(=O)c2ccccc2)c1.[Na+] (centres undefined) [KETOPROFEN SODIUM] | -41 |  | 3.6 |  |  | IC50 (Cyclooxygenase [6]): 3.4 µM; Change (Rattus norvegicus [9]): -4%; Change (Rattus norvegicus [10]): -24%; Pleural fluid (Rattus norvegicus [11]): 5.8 mL; Pleural fluid (Rattus norvegicus [12]): 4.6 mL |
| 420 | Nc1c(CC(=O)[O-])cccc1Oc1ccccc1.[Na+] |  | 5.1 | 5.7 | 4 | -7 |  |
|  | CN(C)c1c(CC(=O)[O-])cccc1C(=O)c1ccccc1.[Na+] |  | 5.2 | 5.9 | -5 |  | IC50 (Cyclooxygenase [13]): > 1000 µM; Change (Rattus norvegicus [14]): -36%; Change (Rattus norvegicus [15]): -16%; Pleural fluid (Rattus norvegicus [16]): 3.9 mL |
|  | Nc1c(CC(=O)[O-])cccc1C(=O)c1ccccc1.[Na+] [AMFENAC SODIUM] |  |  | 4.5 | -25 |  | IC50 (Cyclooxygenase [17]): 0.2 µM; Change (Rattus norvegicus [18]): -17%; Change (Rattus norvegicus [19]): -15%; Pleural fluid (Rattus norvegicus [11]): 5.1 mL; Pleural fluid (Rattus norvegicus [12]): 5 mL |
|  | O=C([O-])Cc1cccc(C(=O)c2ccccc2)c1Cl.[Na+] |  |  |  |  |  | IC50 (Cyclooxygenase [13]): > 100 µM; Change (Rattus norvegicus [20]): -8%; Pleural fluid (Rattus norvegicus [16]): 5.7 mL |
|  | COc1ccc2c(c1)c(CC(=O)O)c(C)n2C(=O)c1ccc(Cl)cc1 [INDOMETHACIN] | -28 |  | 4 |  |  |  |
|  | CC(C(=O)[O-])c1cccc(C(=O)c2ccccc2)c1N.[Na+] (centres undefined) |  |  | 6 | -4 |  | IC50 (Cyclooxygenase [13]): 1 µM; Change (Rattus norvegicus [20]): -38%; Pleural fluid (Rattus norvegicus [16]): 3.4 mL |
| 98 | CC(C(=O)[O-])c1cccc(Oc2ccccc2)c1.[Na+] (centres undefined) [FENOPROFEN SODIUM] |  | 3.9 | 5.2 |  | -29 | Change (Rattus norvegicus [21]): -6% |
| 170 | Nc1cc(-c2ccccc2)ccc1CC(=O)[O-].[Na+] |  | 3.9 | 5.4 | -9 | -34 |  |
